Data published in ChEMBL document CHEMBL2062436, “Design, synthesis, and antiviral evaluation of purine-β-lactam and purine-aminopropanol hybrids” (J Med Chem, 2012).
Activity calls are given as the source filed them. The rule behind the calls is not given here.

Assays:
Hepatitis C virus = assay: Antiviral activity against Hepatitis C virus infected in […] cells by luciferase assay; type: functional, organism-based; settings: Hepacivirus hominis
dengue virus type 2 = assay: Antiviral activity against Dengue virus 2 assessed as inhibition of virus-induced cytopathic effect by cell-based assay; type: functional, organism-based
[1] = system: unidentified influenza virus; assay: Antiviral activity against unidentified influenza virus assessed as inhibition of virus-induced cytopathic effect by cell-based assay; type: functional, organism-based
[2] = system: Human immunodeficiency virus 1; assay: Antiviral activity against Human immunodeficiency virus 1 3B infected in MT4 cells by fluorescence analysis; type: functional, organism-based
[3] = Cytotoxicity against human HeLa cells by luminescence assay; type: cell-based
[4] = Selectivity index, ratio of CC50 for HeLa cells to EC50 for Human respiratory syncytial virus; type: toxicity, cell-based; settings: read-out: Ratio CC50/EC50
Outline: (§1)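 Ratio of CC50 to EC50. CC50 is the 50% cytotoxic concentration. EC50 is the concentration giving 50% inhibition of the virus-reduced signal relative to the uninfected cell control.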

Human orthopneumovirus = assay: Antiviral activity against Human respiratory syncytial virus infected in HeLa cells; type: functional, organism-based
[5] = Selectivity index, ratio of CC50 for host cell to EC50 for Chikungunya virus
Outline: (§2)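 SI calculated as CC50/EC50. CC50 is the 50% cytotoxic concentration in host cells. EC50 is the concentration giving 50% inhibition of the virus-reduced signal versus uninfected cell controls.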

Chikungunya virus = assay: Antiviral activity against Chikungunya virus assessed as inhibition of virus-induced cytopathic effect by cell-based assay; type: functional
Outline: (§3)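 EC50 taken as the compound concentration giving 50% inhibition of the virus-reduced cell signal, relative to uninfected cell controls.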

Coxsackievirus = assay: Antiviral activity against Coxsackievirus assessed as inhibition of virus-induced cytopathic effect by cell-based assay; type: functional, organism-based; outline: as §3
[6] = Selectivity index, ratio of CC50 for host cell to EC50 for Coxsackievirus; outline: as §2
Hepatitis B virus = assay: Antiviral activity against Hepatitis B virus infected in HepG2(2.2.15) by PCR analysis; type: functional, organism-based
[7] = Cytotoxicity against human HepG2 cells by resazurin assay; type: cell-based
[8] = Selectivity index, ratio of CC50 for HepG2 cells to EC50 for Hepatitis B virus; type: toxicity, cell-based; settings: human, read-out: Ratio CC50/EC50; outline: as §1
[9] = Selectivity index, ratio of CC50 for Hel299 cells to EC50 for Cytomegalovirus; type: toxicity, cell-based; settings: human, read-out: Ratio CC50/EC50; outline: as §1
[10] = Cytotoxicity human HEL299 cells by resazurin assay; type: cell-based, HEL 299
Cytomegalovirus = assay: Antiviral activity against Cytomegalovirus infected in human Hel299 cells; type: functional, organism-based; settings: Human betaherpesvirus 5, HEL 299

Compound | Activity (Hepatitis C virus) | Activity (dengue virus type 2) | Activity [1] | Activity [2] | CC50 [3] | selectivity ratio [4] | EC50 (Human orthopneumovirus) | Ratio CC50/EC50 [5] | EC50 (Chikungunya virus) | EC50 (Coxsackievirus) | Ratio CC50/EC50 [6] | EC50 (Hepatitis B virus) | CC50 [7] | selectivity ratio [8] | selectivity ratio [9] | CC50 [10] | EC50 (Cytomegalovirus)
O=C1[C@H](CCn2cnc3c(OCc4ccccc4)ncnc32)[C@@H](c2ccccc2)N1Cc1ccccc1 | inactive | inactive | inactive | inactive |  |  |  |  |  |  |  |  |  |  |  |  | 
CC(C)N[C@H](c1ccccc1F)[C@H](CO)CCCn1cnc2c(NCc3ccccc3)ncnc21 (relative stereo) | inactive | inactive | inactive | inactive | > 100 µM | > 4.25 | 23.6 µM |  |  |  |  |  |  |  |  |  | 
O=C1[C@@H](Oc2ccccc2)[C@@H](c2ccccc2)N1CCCn1cnc2c(NCc3ccccc3)ncnc21 (relative stereo) | inactive | inactive | inactive | inactive | 46.6 µM | 5.79 | 8.05 µM | >5.75 | 17.1 µM | 3.56 µM | >28.09 |  |  |  |  |  | 
O=C1[C@@H](OCc2ccccc2)[C@@H](c2ccc(Cl)cc2Cl)N1CCCn1cnc2c(NCc3ccccc3)ncnc21 (relative stereo) | inactive | inactive | inactive | inactive | 40.1 µM | 17.9 | 2.24 µM |  |  |  |  |  |  |  |  |  | 
O=C1[C@@H](OCc2ccccc2)[C@@H](c2ccccc2)N1CCn1cnc2c(NCc3ccccc3)ncnc21 (relative stereo) | inactive | inactive | inactive | inactive |  |  |  |  |  |  |  | 11.1 µM | > 50 µM | 4.52 |  |  | 
COc1ccccc1[C@@H]1[C@H](Oc2ccccc2)C(=O)N1CCn1cnc2c(NCc3ccccc3)ncnc21 (relative stereo) | inactive | inactive | inactive | inactive |  |  |  | 4.53 | 13 µM |  |  |  |  |  |  |  | 
O=C1[C@@H](Oc2ccccc2)[C@@H](c2ccccc2)N1CCCn1cnc2c(OCc3ccccc3)ncnc21 (relative stereo) | inactive | inactive | inactive | inactive |  |  |  |  |  | 2.94 µM | >34.05 |  |  |  | 4.13 | 70.8 µM | 17.2 µM
OC[C@@H](Oc1ccccc1)[C@H](NCCn1cnc2c(NCc3ccccc3)ncnc21)c1ccc(Cl)cc1 (relative stereo) | inactive | inactive | inactive | inactive | 8.23 µM | 4.29 | 1.92 µM | 6.19 | 11.5 µM |  |  | 3.47 µM | 31.9 µM | 9.19 |  |  | 
CCCN1C(=O)[C@H](CCCn2cnc3c(NCc4ccccc4)ncnc32)[C@H]1c1ccccc1 (relative stereo) | inactive | inactive | inactive | inactive |  |  |  |  |  | 2.77 µM | 17.11 |  |  |  | 4.29 | 30.7 µM | 7.16 µM
CC(C)N1C(=O)[C@H](CCCn2cnc3c(NCc4ccccc4)ncnc32)[C@H]1c1ccccc1F (relative stereo) | inactive | inactive | inactive | inactive | 75.6 µM | 9.71 | 7.79 µM |  |  |  |  |  |  |  |  |  | 
CC(C)N1C(=O)[C@H](CCn2cnc3c(OCc4ccccc4)ncnc32)[C@H]1c1ccccc1 (relative stereo) | inactive | inactive | inactive | inactive |  |  |  |  |  | 4.17 µM | 11.55 |  |  |  |  |  | 
CC(C)N1C(=O)[C@H](CCn2cnc3c(NCc4ccccc4)ncnc32)[C@H]1c1ccccc1 (relative stereo) | inactive | inactive | inactive | inactive |  |  |  |  |  |  |  |  |  |  |  |  | 
CC(C)N[C@H](c1ccccc1)[C@H](CO)CCn1cnc2c(NCc3ccccc3)ncnc21 (relative stereo) | inactive | inactive | inactive | inactive |  |  |  |  |  |  |  |  |  |  |  |  | 
CCCN[C@H](c1ccccc1)[C@H](CO)CCCn1cnc2c(NCc3ccccc3)ncnc21 (relative stereo) | inactive | inactive | inactive | inactive |  |  |  |  |  |  |  |  |  |  |  |  | 
CO[C@@H]1C(=O)N(CCCn2cnc3c(NCc4ccccc4)ncnc32)[C@@H]1c1ccc(C(C)C)cc1 (relative stereo) | inactive | inactive | inactive | inactive |  |  |  |  |  |  |  |  |  |  |  |  | 
CO[C@H](CO)[C@H](NCCCn1cnc2c(NCc3ccccc3)ncnc21)c1ccc(C(C)C)cc1 (relative stereo) | inactive | inactive | inactive | inactive |  |  |  |  |  |  |  |  |  |  |  |  | 
O=C1[C@@H](Oc2ccccc2)[C@@H](c2ccc(Cl)cc2)N1CCn1cnc2c(NCc3ccccc3)ncnc21 (relative stereo) | inactive | inactive | inactive | inactive |  |  |  |  |  |  |  |  |  |  |  |  | 
O=C1[C@@H](Oc2ccccc2)[C@@H](c2ccccc2)N1CCn1cnc2c(NCc3ccccc3)ncnc21 (relative stereo) | inactive | inactive | inactive | inactive |  |  |  |  |  |  |  |  |  |  |  |  | 
OC[C@@H](OCc1ccccc1)[C@H](NCCCn1cnc2c(NCc3ccccc3)ncnc21)c1ccc(Cl)cc1Cl (relative stereo) | inactive | inactive | inactive | inactive |  |  |  |  |  |  |  |  |  |  |  |  | 
OC[C@@H](Oc1ccccc1)[C@H](NCCCn1cnc2c(NCc3ccccc3)ncnc21)c1ccccc1 (relative stereo) | inactive | inactive | inactive | inactive |  |  |  |  |  |  |  |  |  |  |  |  | 
